The sample as a whole holds a higher share of hits than the screen did.
697 NFkB inh: inhibitors of PMA/ionomycin-induced NF-kB reporter, 697 cells, primary screen, B-cell NF-kB inhibitor project, cell-based, luminescence, uHTS; inhibition, % at 4 µM; 697 B-cell NF-kB luciferase reporter, 16 h; hit rate 0.33% among 330,000; in the data active = inhibition above about 35%
CHOP inh: inhibitors of CHOP promoter induction, primary screen, cell-based, unfolded protein response, luciferase reporter | CHO-K1 CHOP-promoter luciferase, tunicamycin-induced, 15-18 h | inhibition, % at 10 µM | hit rate 3.8% among 220,000;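 active = compounds that reduced the stress-induced luciferase reporter signal by more than about 70% of percent inhibition, limit read from the data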;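 also: 0% = tunicamycin plus vehicle and 100% = wells without tunicamycin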
XBP1 UPR activ: activators of adaptive XBP1 UPR arm, primary screen, cell-based, CHO-XBP1 luciferase reporter, luminescence, uHTS; IRE1-XBP1 UPR activation; percent of tunicamycin response, DMSO as zero; activation, % at 20 µM; hit rate 0.33% among 330,000; AID 463104, 2010;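 active = versus positive control, 20 µM dose yields 30% or more activation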;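 also: 100% = tunicamycin at 10 µg/mL and 0% = DMSO only wells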
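Material: CHO-XBP1 cells stably carrying IRE1-XBP1-driven luciferase reporter / Amount: 1000 cells per well / Compound: 20 µM, 1% DMSO / Times: 6 h treatment, 37 °C / Detection: luciferase luminescence / Measure: % activation of reporter signal versus tunicamycin and DMSO controls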
Jurkat NFkB inh: inhibitors of induced NF-kB luciferase reporter, primary screen, TCR NF-kB activation inhibitor project, cell-based, luminescence, uHTS; Jurkat, PMA/ionomycin-induced NF-kB luciferase reporter; inhibition, % at 4 µM; hit rate 0.53% among 330,000; in the data active = inhibition above about 50%
UPR CHOP act: activators of apoptotic CHOP UPR arm, primary screen, cell-based, CHO-CHOP luciferase reporter, luminescence, uHTS | UPR activation; percent of tunicamycin response over DMSO baseline | activation, % at 10 µM | hit rate 0.34% among 330,000 | AID 449763, 2010;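 active = at 10 µM dose, activation of 40% or more, normalized to positive control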;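 also: 100% = tunicamycin at 10 µg/mL and 0% = DMSO alone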
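Assay system: CHO cells with stable CHOP pathway luciferase reporter; Buffer or medium: F12 plus 10% serum; Times: 16-18 h cell attachment, then 6 h compound exposure, 37 °C; Signal: luciferase luminescence; Read-out basis: percent activation relative to tunicamycin control; Control set: tunicamycin high control, DMSO low control.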
CHOP inh conf: retest of CHOP induction inhibitors, confirmation, cell-based; shares compounds with CHOP inh; CHO-CHOP promoter luciferase reporter, tunicamycin-induced, luminescence; inhibition, % at 10 µM; hit rate 45% among 2,100; AID 504437, 2011;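 active = mean of three repeat readings of reporter signal inhibition above a set limit, cut at about 70% in these data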;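 also: 0% = tunicamycin plus vehicle and 100% = wells lacking tunicamycin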
UPR CHOP confirm: activators of apoptotic CHOP UPR arm, confirmation, cell-based, CHO-CHOP luciferase reporter, single concentration; shares compounds with UPR CHOP act; CHO-CHOP cells, CHOP-luciferase reporter luminescence; percent of tunicamycin response, DMSO as zero; activation, % at 10 µM; hit rate 64% among 1,000; in the data active = activation above about 33%;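 also: 0% = DMSO wells and 100% = tunicamycin 10 µg/mL wells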
XBP1 UPR conf: IRE1-XBP1 UPR arm activators, confirmation, cell-based, CHO-XBP1 luciferase reporter, luminescence, single concentration; shares compounds with XBP1 UPR activ; activation, % at 20 µM; hit rate 63% among 1,000;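 active = reporter signal at least 30% of the positive control's activation in two or more of four replicate wells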;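 also: plate controls were DMSO negative control for no effect and tunicamycin 10 µg/mL positive control for full effect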
Starred values were filed as active, the others as inactive; · = no result shown.

SMILES | 697 NFkB inh | CHOP inh | XBP1 UPR activ | Jurkat NFkB inh | UPR CHOP act | CHOP inh conf | XBP1 UPR conf | others
COc1ccc(-c2nc(-c3ccc(NC(=O)c4ccc(Br)o4)cc3)no2)cc1OC | -40.3 | 102.9* | 34.6* | -62.4 | 29.9 | 109.6* | 15.6
CCCCCCc1cc2cc(-c3nnc(-c4ccccc4O)o3)c(=O)oc2cc1O | 18.8 | -11.1 | 5.2 | 9.2 | 1.7 | · | ·
Cc1cc(NC(=O)c2cccnc2)ccc1Br | -41.2 | · | 1.9 | -51.5 | 3.3 | · | ·
CN1CCN(c2cc(-c3cc(O)c4ncccc4c3)ccn2)CC1 | 8.9 | · | -0.9 | 14.0 | 0.3 | · | ·
NCCOc1ccc(C23CC4CC(CC(C4)C2)C3)cc1 | -26.4 | 104.6* | 97.1* | -51.4 | 14.1 | -8.7 | 93.2*
O=S(=O)(/N=C(\Sc1ccc(Cl)cc1)c1ccccc1)c1ccccc1 | 16.1 | 102.5* | 43.5* | 1.6 | 21.4 | 35.3 | 2.5
Cc1ccc(CN(C)c2ccc(S(=O)(=O)N3CCCC3)cn2)cc1 | -17.2 | · | 0.3 | -0.7 | 0.1 | · | ·
COc1ccc(C(C)NC(=O)C2CCCC2)cc1OC (centres undefined) | -0.9 | · | -3.3 | 4.8 | -0.8 | · | ·
CCN(CC(=O)Nc1ccc2c(c1)OCCO2)C(=O)CCc1ccccc1Cl | -3.2 | · | 0.2 | 5.6 | -1.2 | · | ·
COc1cc(N(C(=O)Cc2cccs2)C(C(=O)NC2CCCCC2)c2ccc(C)cc2)ccc1-n1cnnn1 (centres undefined) | 8.6 | 105.3* | 35.1* | 2.7 | -0.6 | 92.1* | 37.5*
CCOc1ccc2nc(NC3=NC(c4ccc(OC)cc4)CC(=O)N3)nc(C)c2c1 (centres undefined) | -29.4 | 106.1* | 132.7* | -1.8 | 30.4 | -33.3 | 167.2*
O=C(Nc1ccc(C(F)(F)F)cc1)c1cc(-c2cccnc2)nc2ccc(Br)cc12 | 2.3 | 102.5* | 91.4* | -13.8 | 123.7* | 92.9* | 90.4* | UPR CHOP confirm=81.2*
Cc1cccc(NC(=O)/C(C#N)=C/c2cn(CC(=O)NCc3ccco3)c3ccccc23)c1C | -0.8 | 108.8* | 57.4* | -3.7 | 1.3 | 90.5* | 167.9*
CCOC(=O)c1cnc(-n2nc(C)cc2C)nc1NC1CCCCC1 | -8.6 | 106.4* | 39.6* | 5.6 | 99.4* | 116.8* | 11.6 | UPR CHOP confirm=34.2*
COc1ccc(-c2ccc(C#N)c(SCC(=O)Nc3sc4c(c3C#N)CCC4)n2)cc1OC | -49.3 | 101.9* | 40.6* | -15.3 | 27.9 | 15.9 | 55.8*
CCOC(=O)c1c(NC(=O)Cc2cccs2)sc(C(=O)NC2CCCCC2)c1C | -42.2 | 105.9* | 54.6* | -39.3 | 9.5 | 74.4* | 43.3*
O=C(Nc1ccc(Cn2ccnc2)cc1)c1cccc(C(F)(F)F)c1 | 2.1 | · | -3.8 | -16.8 | 0.9 | · | ·
Fc1ccc(Nc2nc(NCc3ccco3)c3ccccc3n2)cc1 | -126.3 | 97.4* | 30.6* | -57.0 | 27.3 | 73.1* | 33.4*
CNC(=O)c1ccc(NC(=O)CC2SC(N3CCCC3)=NC2=O)cc1 (centres undefined) | 8.8 | · | -1.1 | 6.3 | 0.4 | · | ·
COc1ccc(NC(=O)Cn2c(=O)n(-c3ccc(OC)cc3OC)c(=O)c3c(C)c(C)sc32)cc1 | 5.0 | 13.1 | -2.9 | 5.5 | -0.9 | · | ·
Cc1cc(Nc2cccc([N+](=O)[O-])c2)n2c(nc3ccccc32)c1C#N | -20.0 | 103.1* | 37.0* | 16.2 | 18.4 | 86.9* | 11.6
CCOC(=O)C(C)CC(C)C(=O)N1CCOCCOCCN(C(=O)C(C)CC(C)C(=O)OCC)CCOCC1 (centres undefined) | 10.9 | -1.0 | 1.6 | 8.5 | 0.3 | · | ·
CSc1n[nH]c(NCc2ccc(C)cc2)n1 | -30.4 | -13.2 | 0.4 | -21.8 | 1.2 | · | ·
CC1C[N+](=C2C=C(N3CCOCC3)CC(C)(C)C2)CC(C)O1 (centres undefined) | 19.8 | -19.1 | -1.4 | 2.5 | 0.2 | · | ·
O=C(c1cc2ccccc2o1)N1CCN(c2cccc(Cl)c2)CC1 | -1.7 | · | -2.9 | -2.1 | 0.7 | · | ·
SMILES | 697 NFkB inh | CHOP inh | XBP1 UPR activ | Jurkat NFkB inh | UPR CHOP act | CHOP inh conf | XBP1 UPR conf | others
CCN(CC)C(=O)c1ncn(C)c1C(=O)N(CC)CC | 13.2 | · | -1.2 | 8.6 | 0.9 | · | ·
Cc1ccc(C(=O)OC/C(O)=C(\C#N)c2nc3ccccc3[nH]2)cc1S(=O)(=O)N1CCOCC1 | 3.6 | 35.8 | -2.8 | 4.4 | 0.1 | · | ·
CC(C)(C)C(=O)NC(=S)NNC(=O)C(c1ccccc1)c1ccccc1 | -5.7 | 106.2* | 42.8* | 1.7 | 11.7 | 121.4* | 47.9*
CN=C1SC(CC(=O)Nc2ccc(F)cc2F)C(=O)N1/N=C/c1ccc(OC(F)F)c(OC)c1 (centres undefined) | 11.7 | 98.3* | 201.1* | -9.0 | 30.1 | 115.6* | 4.8
COc1ccc(N=c2oc3ccc(OC)cc3cc2-c2nc3ccccc3[nH]2)cc1 | -83.4 | 101.9* | 84.3* | -57.5 | 134.7* | 107.0* | 132.6* | UPR CHOP confirm=147.0*
Cc1cc(C)nc(N2CCC(C(=O)N3CCN(c4cc(Cl)ccc4C)CC3)CC2)n1 | 5.9 | 64.6 | 1.3 | 18.5 | -1.2 | · | ·
Fc1ccccc1CSc1nnc(-c2cccnc2)o1 | -67.4 | 4.7 | 1.2 | -80.3 | 4.1 | · | ·
CCCOc1ccccc1C1CC(=O)Nc2cc3c(cc21)OCCO3 (centres undefined) | -16.9 | · | 2.7 | 47.7 | -1.1 | · | ·
O=C(Nc1ccc(Cl)c([N+](=O)[O-])c1)c1ccc(NCCCN2CCOCC2)c([N+](=O)[O-])c1 | 14.4 | 97.1* | 42.2* | 5.8 | 0.4 | -4.7 | 6.0
O=C(NCc1ccco1)c1ccc(Cn2c(=O)c3ccccc3n(Cc3cccc(Cl)c3)c2=O)cc1 | -31.6 | 18.2 | 0.6 | -16.1 | 3.6 | · | ·
CSc1cc(-c2ccc(Cl)cc2)n(Cc2ccccc2)c(=O)c1C#N | 10.5 | 100.9* | 32.2* | 3.0 | 44.5* | 29.0 | 25.1 | UPR CHOP confirm=19.8
O=C(Nc1ccc(-c2nc3ncccc3o2)cc1)c1ccc(Br)o1 | -44.4 | 103.3* | 62.4* | -18.9 | 4.7 | -18.3 | 3.7
